What was measured:
[1] = molecular target: T1, Serotonin receptor 2a and 2b (5HT2A and 5HT2B) (Rattus norvegicus, UniProt P30994+P14842); experiment: Affinity in displacing [125I](R)-DOI from rat cortical homogenate 5-HT2 receptor.
How it was run: (§1)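 Male Sprague-Dawley rat frontal cortex homogenate (pooled from 10–20 rats, sucrose-washed, preincubated twice at 37 °C). Membranes at 200–400 µg protein in 50 mM Tris HCl pH 7.4 with 0.5 mM EDTA, 0.1% ascorbate, 10 µM pargyline and 10 mM MgCl2. Triplicates; Ki from 3–4 experiments.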

[2] = molecular target: T2, 5-hydroxytryptamine receptor 1A (Rattus norvegicus, UniProt P19327); experiment: Affinity in displacing [3H]8-OH-DPAT from rat hippocampal 5-HT1A receptor.; type: tissue-based, Hippocampus
T2 sequence (P19327 whole entry): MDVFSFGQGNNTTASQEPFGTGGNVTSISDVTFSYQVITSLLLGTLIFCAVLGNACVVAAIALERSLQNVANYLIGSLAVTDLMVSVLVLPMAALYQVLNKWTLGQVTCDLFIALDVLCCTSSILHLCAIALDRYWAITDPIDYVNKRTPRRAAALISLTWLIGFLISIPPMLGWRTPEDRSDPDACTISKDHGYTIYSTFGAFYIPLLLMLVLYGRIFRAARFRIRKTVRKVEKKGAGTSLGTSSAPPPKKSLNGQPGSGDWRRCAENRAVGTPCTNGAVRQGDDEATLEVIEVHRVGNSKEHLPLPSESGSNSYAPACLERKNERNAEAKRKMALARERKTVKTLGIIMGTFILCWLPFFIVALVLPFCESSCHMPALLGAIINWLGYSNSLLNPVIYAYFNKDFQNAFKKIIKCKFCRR
How it was run: (§2)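 Male Sprague-Dawley rat hippocampal homogenate (pooled from 10–20 rats, sucrose-washed, preincubated twice at 37 °C). Membranes at 200–400 µg protein in 50 mM Tris HCl pH 7.4 with 0.5 mM EDTA, 0.1% ascorbate and 10 µM pargyline. Displacement of 1.0 nM [3H]-8-OH-DPAT, 10 min at 37 °C, then filtered. Nonspecific binding defined with 10 µM serotonin. Triplicates; 3–4 experiments.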

Rattus norvegicus [3] = species: Rattus norvegicus; experiment: Potency of compound in 1-trained rats; type: functional
Rattus norvegicus [4] = species: Rattus norvegicus; experiment: Potency of compound in 1-trained rats measured as ED50 relative to LSD; type: functional
Rattus norvegicus [5] = experiment: Percentage of animals selecting drug lever at a dose 186 nmol/kg; type: functional
How it was run: (§3)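 Two-lever drug discrimination in rats trained to tell ip LSD tartrate (0.08 mg/kg, 186 nmol/kg, 30 min pretreatment) from saline, FR50 food schedule. Test drugs were given ip in saline. Test sessions ran under extinction and ended at 50 presses on one lever. Read-out was the percentage of rats selecting the drug lever at each dose; an 85% accuracy criterion applied.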

Rattus norvegicus [6] = experiment: Percentage of animals selecting drug lever at a dose 23 nmol/kg; type: functional; how it was run: as §3
Rattus norvegicus [7] = experiment: Percentage of animals selecting drug lever at a dose 47nmol/kg; type: functional; how it was run: as §3
Rattus norvegicus [8] = experiment: Percentage of animals selecting drug lever at a dose 93 nmol/kg; type: functional; how it was run: as §3
Rattus norvegicus [9] = experiment: Percentage of animals selecting drug lever at a dose 12 nmol/kg; type: functional; how it was run: as §3
Rattus norvegicus [10] = experiment: Percentage of animals selecting drug lever at a dose 290 nmol/kg; type: functional; how it was run: as §3
Rattus norvegicus [11] = experiment: Percentage of animals selecting drug lever at a dose 372 nmol/kg; type: functional; how it was run: as §3
Rattus norvegicus [12] = experiment: Percentage of animals selecting drug lever at a dose 465 nmol/kg; type: functional; how it was run: as §3
[13] = molecular target: T1, Serotonin receptor 2a and 2b (5HT2A and 5HT2B); experiment: Affinity in displacing [125I](R)-DOI from rat cortical homogenate 5-hydroxytryptamine 2 receptor.
How it was run: as §1, with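 “MgCl2. Displacement of 0.25 nM [125I]-(R)-DOI, 15 min at 37 °C, then filtered and gamma-counted.” for “MgCl2.”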

[14] = molecular target: T2, 5-hydroxytryptamine receptor 1A; experiment: Affinity in displacing [3H]8-OH-DPAT from rat hippocampal 5-hydroxytryptamine 1A receptor.; type: tissue-based, Hippocampus; how it was run: as §2
Rattus norvegicus [15] = experiment: Percentage of animals selecting drug lever at a dose 279 nmol/kg; type: functional; how it was run: as §3
Rattus norvegicus [16] = experiment: Percentage of animals selecting drug lever at a dose 301 nmol/kg; type: functional; how it was run: as §3
Rattus norvegicus [17] = experiment: Percentage of animals selecting drug lever at a dose 139 nmol/kg; type: functional; how it was run: as §3
Rattus norvegicus [18] = experiment: Percentage of animals selecting drug lever at a dose 163 nmol/kg; type: functional; how it was run: as §3
Rattus norvegicus [19] = experiment: Percentage of animals selecting drug lever at a dose 6 nmol/kg; type: functional; how it was run: as §3

Work on `CC[C@@H](C)NC(=O)[C@@H]1C=C2c3cccc4[nH]cc(c34)C[C@H]2N(C)C1` yielded a Ki [1] of 2.63 nM, a Ki [2] of 2.01 nM and an ED50 (Rattus norvegicus [3]) of 0.033 µmol/kg. For the same compound, the Relative potency (Rattus norvegicus [4]) was 0.82, the SDL (Rattus norvegicus [5]) was 88% and the SDL (Rattus norvegicus [6]) was 50%. For the same compound, the SDL (Rattus norvegicus [7]) was 75%, the SDL (Rattus norvegicus [8]) was 75% and the SDL (Rattus norvegicus [9]) was 13%.
`CC[C@H](C)NC(=O)[C@@H]1C=C2c3cccc4[nH]cc(c34)C[C@H]2N(C)C1` was tested, and the ED50 (Rattus norvegicus [3]) was 0.124 µmol/kg, the Relative potency (Rattus norvegicus [4]) was 0.22 and the SDL (Rattus norvegicus [5]) was 75%. It also gave an SDL (Rattus norvegicus [10]) of 67%, an SDL (Rattus norvegicus [11]) of 75% and an SDL (Rattus norvegicus [12]) of 100%. The SDL (Rattus norvegicus [7]) was 13%, the SDL (Rattus norvegicus [8]) was 50% and the Ki [13] was 7.76 nM. For the same compound, the Ki [14] was 4.61 nM.
`CN1C[C@H](C(=O)N2CCCC2)C=C2c3cccc4[nH]cc(c34)C[C@H]21` showed an ED50 (Rattus norvegicus [3]) of 0.168 µmol/kg, a Relative potency (Rattus norvegicus [4]) of 0.16 and an SDL (Rattus norvegicus [5]) of 60%. The SDL (Rattus norvegicus [15]) was 67%, the SDL (Rattus norvegicus [16]) was 82% and the SDL (Rattus norvegicus [7]) was 22%. For the same compound, the SDL (Rattus norvegicus [8]) was 22%, the SDL (Rattus norvegicus [17]) was 27% and the SDL (Rattus norvegicus [18]) was 40%.
In the case of `CCN(CC)C(=O)[C@@H]1C=C2c3cccc4[nH]cc(c34)C[C@H]2N(C)C1` [LYSERGIDE], the Ki [2] is reported as 5.05 nM, the ED50 (Rattus norvegicus [3]) is reported as 0.0275 µmol/kg and the SDL (Rattus norvegicus [6]) is reported as 36%. For the same compound, the SDL (Rattus norvegicus [7]) was 78%, the SDL (Rattus norvegicus [19]) was 0% and the SDL (Rattus norvegicus [8]) was 100%.
